Assay results from different studies.
Target: Tyrosine-protein kinase Mer (MERTK, Homo sapiens, UniProt Q12866)
Sequence (Q12866 21-999, as in one of the studies): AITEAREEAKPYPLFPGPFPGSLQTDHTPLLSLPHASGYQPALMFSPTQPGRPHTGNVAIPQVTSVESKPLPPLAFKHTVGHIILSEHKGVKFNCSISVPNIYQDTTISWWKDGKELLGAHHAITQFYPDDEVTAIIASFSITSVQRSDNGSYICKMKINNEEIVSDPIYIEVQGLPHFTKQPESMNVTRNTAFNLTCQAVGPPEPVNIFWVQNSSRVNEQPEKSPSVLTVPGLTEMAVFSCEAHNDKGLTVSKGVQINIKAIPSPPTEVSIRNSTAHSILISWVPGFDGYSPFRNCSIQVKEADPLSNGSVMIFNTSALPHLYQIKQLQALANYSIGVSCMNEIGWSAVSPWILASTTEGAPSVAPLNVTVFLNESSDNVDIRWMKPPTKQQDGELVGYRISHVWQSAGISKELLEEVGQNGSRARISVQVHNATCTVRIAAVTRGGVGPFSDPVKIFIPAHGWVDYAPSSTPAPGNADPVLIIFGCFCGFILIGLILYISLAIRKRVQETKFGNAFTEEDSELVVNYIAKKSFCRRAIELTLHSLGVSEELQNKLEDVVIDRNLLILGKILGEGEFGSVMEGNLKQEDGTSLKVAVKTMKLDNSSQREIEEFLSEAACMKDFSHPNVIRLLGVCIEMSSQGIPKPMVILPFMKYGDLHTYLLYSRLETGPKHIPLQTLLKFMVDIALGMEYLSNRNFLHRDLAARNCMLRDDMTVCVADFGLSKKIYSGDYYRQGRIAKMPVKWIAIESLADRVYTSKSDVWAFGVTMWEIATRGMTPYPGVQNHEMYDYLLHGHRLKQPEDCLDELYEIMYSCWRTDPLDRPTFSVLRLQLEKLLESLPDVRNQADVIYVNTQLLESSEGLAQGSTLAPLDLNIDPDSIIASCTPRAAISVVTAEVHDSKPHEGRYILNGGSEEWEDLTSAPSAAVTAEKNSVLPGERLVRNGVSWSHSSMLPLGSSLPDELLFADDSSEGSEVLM

CCCOc1ccc([C@H]2[C@H](C(=O)O)[C@@H](c3ccc4c(c3)OCO4)CN2CC(=O)Nc2c(CC)cccc2CC)cc1 — remaining binding (cell-free assay, competition with immobilised ligand; 1 µM): 87%
CCN(CC)CCNC(=O)c1c(C)[nH]c(/C=C2\C(=O)Nc3ccc(F)cc32)c1C — inhibition (enzyme activity, inhibitor; 0.3 µM): 94%
Cn1c2c(Cl)c(Cl)ccc2c2cc[nH]c(=O)c21 — ΔTm (thermal stability, DSF; 10 µM): 1.3 °C
COc1cc2ncnc(Nc3ccc(Oc4ccccc4)cc3C)c2cc1OC — inhibition (enzyme activity, inhibitor; 1 µM): 87%
COc1cc2c(N3CCN(C(=O)Nc4ccc(OC(C)C)cc4)CC3)ncnc2cc1OCCCN1CCCCC1 — remaining signal (cell-free assay; 0.5 µM): 106%
CNC(=O)Nc1ccc2c(c1)[C@@]1(CC2)OC(=O)N(CC(=O)N(Cc2ccc(F)cc2)[C@@H](C)C(F)(F)F)C1=O — remaining binding (cell-free assay, competition with immobilised ligand; 1 µM): 100%
O=C1NC(=O)c2cc(Nc3ccc(F)cc3)c(Nc3ccc(F)cc3)cc21 — remaining signal (cell-free assay; 0.5 µM): 97.4%
CC(C)CC(=O)N1CCc2nc(-c3ccc(Br)cc3)nc(N(C)Cc3ccccc3)c2C1 — remaining binding (cell-free assay, competition with immobilised ligand; 0.1 µM): 100%
CC(C)(O)[C@H]1CC[C@H](Nc2ccc3ncc(-c4cccc(C(F)(F)F)c4)n3n2)CC1 — remaining activity (enzyme activity, inhibitor; 1 µM): 64.1%
CC/C(=N\NC(=O)NCc1cccc(O)c1)c1ccc(O)c(C)c1O — inhibition (enzyme activity, inhibitor; 0.1 µM): 5%
CCN1CCC2(CC1)NC(=O)c1c(c3ccc(Cl)c(Cl)c3n1C)C2C#N (racemic) — ΔTm (thermal stability, DSF; 10 µM): 1 °C
CCN(CC)c1ccc(C2=NNC(=O)CC2C)cc1[N+](=O)[O-] (stereo not drawn) — remaining activity (enzyme activity, inhibitor; 10 µM): 97%
Cc1sc(C(=O)NC2COC2)cc1-n1cc(NC(=O)Nc2c(F)cccc2Cl)cn1 — remaining activity (enzyme activity, inhibitor; 10 µM): 103%
CN(C)C(=O)Cn1cc(-c2nc([C@@](C)(c3ccc(-c4cnc(N)nc4)cc3)C3CC3)no2)cn1 — remaining binding (cell-free assay, competition with immobilised ligand; 1 µM): 100%
COc1cc2nccc(Oc3ccc(NC(=O)c4c5n(n(-c6ccc(F)cc6)c4=O)CCCC5)cc3)c2cc1OC — inhibition (enzyme activity, inhibitor; 0.1 µM): 100%
CC(C)(C)c1nc2c(s1)c1nc(N)ncc1c1ccc(NS(=O)(=O)c3c(F)cccc3F)c(F)c12 — remaining activity (enzyme activity, inhibitor, radiometric; 1 µM): 124%
O=C(NC[C@@H]1[C@H]2CN(C(=O)OCc3cc(C(F)(F)F)cc(C(F)(F)F)c3)C[C@@H]12)c1ccc2[nH]nnc2c1 — remaining binding (cell-free assay, competition with immobilised ligand; 1 µM): 100%
Cc1ccc(Nc2nccc(N(C)c3ccc4c(C)n(C)nc4c3)n2)cc1S(N)(=O)=O — inhibition (enzyme activity, inhibitor; 0.3 µM): 32%
Cn1c2c(c3ccc(Cl)c(Cl)c31)C(C#N)C1(CCOCC1)NC2=O (stereo not drawn) — ΔTm (thermal stability, DSF; 10 µM): -0.5 °C
CC(C)(O)c1cncc(-c2nc3ccc(F)cc3n2C2CC2)c1 — remaining binding (cell-free assay, competition with immobilised ligand; 1 µM): 96%
CNC(=O)c1cc(Oc2ccc(NC(=O)Nc3ccc(Cl)c(C(F)(F)F)c3)cc2)ccn1 — inhibition (enzyme activity, inhibitor; 0.3 µM): 26%
CCCCN(CCCC)C(=O)CN1C[C@H](c2cc(OC)c3c(c2)OCO3)[C@@H](C(=O)O)[C@@H]1CC(C)(C)CCC — remaining binding (cell-free assay, competition with immobilised ligand; 1 µM): 100%
Cn1c2c(Cl)c(Cl)ccc2c2cc(N)[nH]c(=O)c21 — ΔTm (thermal stability, DSF; 10 µM): 0.1 °C
Cc1ccc(C(=O)Nc2ccc(CN3CCN(C)CC3)c(C(F)(F)F)c2)cc1C#Cc1cnc2cccnn12 — remaining activity (enzyme activity; 23.5 nM): 86%
Cc1ccc(C(=O)NCc2ccsc2)cc1C#Cc1cn(C(C)C)c2ncnc(N)c12 — activity vs control (enzyme activity, inhibitor; 1 µM): 71%
Cc1cnc(NC2CCOCC2)nc1-n1cnc(C(=O)NC(CN)c2cc(F)cc(Cl)c2)c1 (stereo not drawn) — remaining activity (enzyme activity, inhibitor, radiometric; 1 µM): 96%
CNCc1ccccc1-c1csc([C@H](C)Nc2nc(C)nc3cc(OC)c(OC)cc23)c1 — remaining binding (cell-free assay, competition with immobilised ligand; 1 µM): 72%
Cn1c2c(c3ccccc31)C(C#N)C(C)(C)NC2=O (stereo not drawn) — ΔTm (thermal stability, DSF; 10 µM): 0.8 °C
CCCOc1ccc(OC)c(F)c1C(=O)c1ccc(C(=O)N[C@@H]2CNC[C@H]2NC(=O)c2ccc3[nH]ncc3c2)cc1 — remaining activity (enzyme activity, inhibitor; 10 µM): 36%
COc1cc(Cl)c(C(=O)N[C@@H](CN[C@H]2CC[C@@H](N)CC2)Cc2ccc(C#N)cc2)cc1-c1ccc(CN[C@H](C)c2ccc(C)cc2)o1 — remaining activity (enzyme activity, inhibitor; 1 µM): 99%
